Laboratory results as given in ChEMBL document CHEMBL5058577, “EUbOPEN Chemogenomics Library 2 (Multiplex)” (2022).

Test system: U2OS
Assay: Multiplex assay against U2OS
Type: toxicity, cell-based
Settings: human
Outline: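 At seeding, live cells were stained with Hoechst33342, BioTracker Green Microtubule Cytoskeleton Dye, MitoTracker Red and Annexin V Alexa Fluor 680. After compound addition they were imaged on a CQ1 microscope at 37°C and 5% CO2, and CellPathfinder machine-learning gating sorted them into Hoechst high-intensity objects or normal cells, with normal cells further split into healthy, pyknosed or fragmented nuclei and pyknosed cells into mitotic or apoptotic. Tubulin, mitochondrial-mass and membrane-permeability phenotypes are given as per cents of cells with healthy nuclei.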

[1] = 12 h, 1 µM, compound concentration 1 uM, replicate 1
[2] = 12 h, 1 µM, compound concentration 1 uM, replicate 2
[3] = 12 h, 10 µM, compound concentration 10 uM, replicate 1
[4] = 12 h, 10 µM, compound concentration 10 uM, replicate 2
[5] = 24 h, 1 µM, compound concentration 1 uM, replicate 1
[6] = 24 h, 1 µM, compound concentration 1 uM, replicate 2
[7] = 24 h, 10 µM, compound concentration 10 uM, replicate 1
[8] = 24 h, 10 µM, compound concentration 10 uM, replicate 2
[9] = 48 h, 1 µM, compound concentration 1 uM, replicate 1
[10] = 48 h, 1 µM, compound concentration 1 uM, replicate 2
[11] = 48 h, 10 µM, compound concentration 10 uM, replicate 1
[12] = 48 h, 10 µM, compound concentration 10 uM, replicate 2

In the case of `CN1C[C@H](C(=O)N[C@]2(C)O[C@@]3(O)[C@@H]4CCCN4C(=O)[C@H](Cc4ccccc4)N3C2=O)C[C@@H]2c3cccc4[nH]cc(c34)C[C@H]21.CS(=O)(=O)O` [DIHYDROERGOTAMINE MESYLATE], the “Population Apoptotic (%)” value [1] is reported as 82%, the “Population Fragmented Nuclei (%)” value [1] is reported as 24% and the “Population Healthy Nuclei (%)” value [1] is reported as 65%. The “Population Hoechst High Intensity Objects (%)” value [1] was 1%, the “Population Membrane Permeable-Phenotype (%)” value [1] was 6% and the “Population Mitochondria Different-Phenotype (%)” value [1] was 2%. The “Population Mitotic Cells (%)” value [1] was 17%, the “Population Normal (%)” value [1] was 98% and the “Population Pyknosed Nuclei (%)” value [1] was 10%. The “Population Tubulin-Different-Phenotype (%)” value [1] was 2%, the “Total Cell Count” value [1] was 233 and the “Population Apoptotic (%)” value [2] was 84%. For the same molecule, the “Population Fragmented Nuclei (%)” value [2] was 23%, the “Population Healthy Nuclei (%)” value [2] was 63% and the “Population Membrane Permeable-Phenotype (%)” value [2] was 14%. The “Population Mitochondria Different-Phenotype (%)” value [2] was 1%, the “Population Mitotic Cells (%)” value [2] was 15% and the “Population Pyknosed Nuclei (%)” value [2] was 13%. The “Population Tubulin-Different-Phenotype (%)” value [2] was 7%, the “Total Cell Count” value [2] was 101 and the “Population Apoptotic (%)” value [3] was 71%. For the same molecule, the “Population Fragmented Nuclei (%)” value [3] was 19%, the “Population Healthy Nuclei (%)” value [3] was 73% and the “Population Hoechst High Intensity Objects (%)” value [3] was 2%. The “Population Membrane Permeable-Phenotype (%)” value [3] was 5%, the “Population Mitochondria Different-Phenotype (%)” value [3] was 1% and the “Population Mitotic Cells (%)” value [3] was 28%. For the same molecule, the “Population Normal (%)” value [3] was 97%, the “Population Pyknosed Nuclei (%)” value [3] was 7% and the “Population Tubulin-Different-Phenotype (%)” value [3] was 3%. For the same molecule, the “Total Cell Count” value [3] was 298, the “Population Apoptotic (%)” value [4] was 100% and the “Population Healthy Nuclei (%)” value [4] was 77%. The “Population Hoechst High Intensity Objects (%)” value [4] was 1%, the “Population Mitochondria Different-Phenotype (%)” value [4] was 0% and the “Population Mitotic Cells (%)” value [4] was 0%. The “Population Normal (%)” value [4] was 98%, the “Population Pyknosed Nuclei (%)” value [4] was 2% and the “Population Tubulin-Different-Phenotype (%)” value [4] was 0%. For the same molecule, the “Total Cell Count” value [4] was 144, the “Population Apoptotic (%)” value [5] was 89% and the “Population Fragmented Nuclei (%)” value [5] was 23%. The “Population Healthy Nuclei (%)” value [5] was 67%, the “Population Hoechst High Intensity Objects (%)” value [5] was 0% and the “Population Membrane Permeable-Phenotype (%)” value [5] was 2%. For the same molecule, the “Population Mitochondria Different-Phenotype (%)” value [5] was 0%, the “Population Mitotic Cells (%)” value [5] was 10% and the “Population Normal (%)” value [5] was 99%. For the same molecule, the “Population Pyknosed Nuclei (%)” value [5] was 9%, the “Population Tubulin-Different-Phenotype (%)” value [5] was 2% and the “Total Cell Count” value [5] was 307. For the same molecule, the “Population Apoptotic (%)” value [6] was 100%, the “Population Fragmented Nuclei (%)” value [6] was 21% and the “Population Healthy Nuclei (%)” value [6] was 65%. For the same molecule, the “Population Hoechst High Intensity Objects (%)” value [6] was 1%, the “Population Membrane Permeable-Phenotype (%)” value [6] was 8% and the “Population Mitochondria Different-Phenotype (%)” value [6] was 2%. For the same molecule, the “Population Mitotic Cells (%)” value [6] was 0%, the “Population Normal (%)” value [6] was 98% and the “Population Pyknosed Nuclei (%)” value [6] was 13%. For the same molecule, the “Population Tubulin-Different-Phenotype (%)” value [6] was 4%, the “Total Cell Count” value [6] was 132 and the “Population Apoptotic (%)” value [7] was 88%. The “Population Fragmented Nuclei (%)” value [7] was 18%, the “Population Healthy Nuclei (%)” value [7] was 73% and the “Population Hoechst High Intensity Objects (%)” value [7] was 1%. For the same molecule, the “Population Membrane Permeable-Phenotype (%)” value [7] was 4%, the “Population Mitochondria Different-Phenotype (%)” value [7] was 2% and the “Population Mitotic Cells (%)” value [7] was 11%. For the same molecule, the “Population Normal (%)” value [7] was 98%, the “Population Pyknosed Nuclei (%)” value [7] was 8% and the “Population Tubulin-Different-Phenotype (%)” value [7] was 2%. For the same molecule, the “Total Cell Count” value [7] was 337, the “Population Apoptotic (%)” value [8] was 92% and the “Population Fragmented Nuclei (%)” value [8] was 16%. For the same molecule, the “Population Healthy Nuclei (%)” value [8] was 75%, the “Population Mitotic Cells (%)” value [8] was 7% and the “Population Tubulin-Different-Phenotype (%)” value [8] was 1%. The “Total Cell Count” value [8] was 163, the “Population Apoptotic (%)” value [9] was 80% and the “Population Fragmented Nuclei (%)” value [9] was 14%. The “Population Healthy Nuclei (%)” value [9] was 78%, the “Population Hoechst High Intensity Objects (%)” value [9] was 2% and the “Population Membrane Permeable-Phenotype (%)” value [9] was 2%. For the same molecule, the “Population Mitochondria Different-Phenotype (%)” value [9] was 2%, the “Population Mitotic Cells (%)” value [9] was 19% and the “Population Normal (%)” value [9] was 97%. The “Population Pyknosed Nuclei (%)” value [9] was 7%, the “Population Tubulin-Different-Phenotype (%)” value [9] was 1% and the “Total Cell Count” value [9] was 427. For the same molecule, the “Population Apoptotic (%)” value [10] was 90%, the “Population Fragmented Nuclei (%)” value [10] was 11% and the “Population Healthy Nuclei (%)” value [10] was 76%. For the same molecule, the “Population Hoechst High Intensity Objects (%)” value [10] was 1%, the “Population Membrane Permeable-Phenotype (%)” value [10] was 6% and the “Population Mitotic Cells (%)” value [10] was 10%. For the same molecule, the “Population Normal (%)” value [10] was 98%, the “Population Pyknosed Nuclei (%)” value [10] was 11% and the “Population Tubulin-Different-Phenotype (%)” value [10] was 4%. The “Total Cell Count” value [10] was 173, the “Population Apoptotic (%)” value [11] was 95% and the “Population Fragmented Nuclei (%)” value [11] was 14%. The “Population Healthy Nuclei (%)” value [11] was 75%, the “Population Hoechst High Intensity Objects (%)” value [11] was 3% and the “Population Membrane Permeable-Phenotype (%)” value [11] was 7%. For the same molecule, the “Population Mitochondria Different-Phenotype (%)” value [11] was 3%, the “Population Mitotic Cells (%)” value [11] was 4% and the “Population Normal (%)” value [11] was 96%. The “Population Pyknosed Nuclei (%)” value [11] was 9%, the “Population Tubulin-Different-Phenotype (%)” value [11] was 3% and the “Total Cell Count” value [11] was 452. For the same molecule, the “Population Apoptotic (%)” value [12] was 100%, the “Population Fragmented Nuclei (%)” value [12] was 19% and the “Population Healthy Nuclei (%)” value [12] was 72%. For the same molecule, the “Population Membrane Permeable-Phenotype (%)” value [12] was 3%, the “Population Mitochondria Different-Phenotype (%)” value [12] was 1% and the “Population Mitotic Cells (%)” value [12] was 0%. The “Population Pyknosed Nuclei (%)” value [12] was 8%, the “Population Tubulin-Different-Phenotype (%)” value [12] was 2% and the “Total Cell Count” value [12] was 217.
